Source: PubChem BioAssay (several laboratories)
beta cell repl – induces beta-cell replication in MIN6 cells | MIN6 cells proliferation, ATPlite luminescence, 48 h; cells starved in 0.2% serum; 100% = growth in 10% serum | proliferation, % at 10 µM | 330,000 compounds, 0.29% hits | AID 2380;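 active = compounds whose signal lies at least 3.5 SD above the mean of all wells on their plate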;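 note: 0% = DMSO-treated cells in low-serum medium and 100% = 10% serum control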
NRP1-CendR mod – modulators of CendR peptide binding to human neuropilin-1. O14786. FAM-RPARPAR peptide binding to NRP-1, fluorescence polarization. inhibition, % at 25 µM. 360,000 compounds, 0.85% hits. AID 602438;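 active = inhibition or corrected inhibition above about 18%, plus a signal ratio from 0.5 to 1.5, limit read from the data, passing the limit was not always enough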
SENP1 inh – SENP1 (human) catalytic domain inhibition; Q9P0U3; recombinant SENP1 catalytic domain, CyPet-SUMO1-YPet FRET cleavage; inhibition, % at 10 µM; 360,000 compounds, 0.21% hits; AID 624204;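 active = inhibition at least 30% at 10 µM, raw YFP signal under a set limit, fluorescence ratio 0.5 to 1.5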;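 note: 0% = enzyme with DMSO and 100% = no enzyme wells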
Target sequence (Q9P0U3 419-644 limits assumed): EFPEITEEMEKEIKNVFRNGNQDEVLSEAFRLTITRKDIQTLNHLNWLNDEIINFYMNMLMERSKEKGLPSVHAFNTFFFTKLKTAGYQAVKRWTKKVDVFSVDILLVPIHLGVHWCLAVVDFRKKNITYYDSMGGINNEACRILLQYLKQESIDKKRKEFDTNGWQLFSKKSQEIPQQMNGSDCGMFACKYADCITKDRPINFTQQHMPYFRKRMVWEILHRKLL
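Controls: no-enzyme wells low, DMSO-plus-enzyme wells high control. Test system: human recombinant His6-tagged SENP1 catalytic domain enzyme. Reagent: SFCypet-SUMO1-SFYpet FRET protein substrate, 25 nM final. Doses: one dose per compound, 10 µM, 0.5% DMSO. Detection: FRET, CFP and YFP emission. Timing: 50 min reaction at room temperature.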
MT1-MMP act inh – MT1-MMP (human) activation inhibition | P50281 | HT1080 RFP-PRO-GFP cells, GFP/RFP ratio fluorescence, overnight; percent of plate control window, DMSO zero | GFP/RFP ratio change, % at 20 µM | 360,000 compounds, 0.061% hits;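 active = GFP/RFP ratio change of at least 30% with cell ATP level not reduced by more than half and red fluorescence within 50% of control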
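Assay system: HT1080 RFP-PRO-GFP cells | Dosing: 20 µM single dose, 1% DMSO | Incubation: Cells overnight before dosing, compound overnight, 37 °C, 5% CO2 | Evaluation: GFP/RFP fluorescence ratio | Control set: DMSO-only wells and HT1080 RFP-L50D-GFP cell wells as references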
Myeloid diff MLP – myeloid differentiation induction; ER-HoxA9 myeloid progenitors, lysozyme-GFP differentiation, flow cytometry; AID 624256; 360,000 compounds, 1% hits; calls only at 10 µM;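 active = normalized GFP-positive differentiation at or above the plate's own cutoff, the solvent-only control mean plus 3 SD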;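 note: cells exposed to compound for four days before flow analysis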
DAGLB inh – diacylglycerol lipase beta (human) inhibition | Q8NCG7 | HEK293T DAGLB membrane lysate, EnzChek fluorogenic substrate | inhibition, % at 5.17 µM | 340,000 compounds, 0.059% hits; in the data active = inhibition above about 34%;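 note: 0% = enzyme with vehicle and 100% = wells lacking enzyme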
Myeloid diff – promotes myeloid progenitor differentiation; AID 651706; calls only; ER-HoxA9 myeloid progenitors, GFP/Mac1 double-positive flow; shares compounds with Myeloid diff MLP; 2,300 compounds, 2% hits;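 active = share of green or green-and-red cells above 9 and 9% in run 1 or 4 and 3% in run 2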
GFP autofluor – counter-screen for myeloid differentiation promoters: compound fluorescence; shares compounds with Myeloid diff MLP; ER-HoxA9 myeloid progenitors, no estrogen, GFP autofluorescence flow cytometry; vehicle wells 0%, positive control 100%; fluorescence response, % (concentration not given with the values); 2,300 compounds, 7.4% hits; AID 651707;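 active = over 5% cells positive for green fluorescent reporter, or over 2% positive for both it and APC stain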;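 note: range taken on the double positive population between DMSO and positive control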
The depositor's hits bear a star; i = inactive; . = no result shown; + = active, no number. Hits are enriched below; roughly 2.4% of the tested compounds scored in any of these assays.

SMILES | beta cell repl | NRP1-CendR mod | SENP1 inh | MT1-MMP act inh | Myeloid diff MLP | DAGLB inh | Myeloid diff | GFP autofluor
Cc1oc2ccc(O)cc2c1C(=O)OC(C)C | -2 | 11 | -4 | 0 | i | -1 | . | .
CC1=Nc2ccc(C)c3nc(C)cc(c23)N1c1ccc(C)cc1 | -3 | -17 | -18 | -13 | + | -1 | i | 0
O=Cc1c(-c2ccccc2)cc2oc3ccccc3cc1-2 | -3 | 2 | -1 | -7 | i | 1 | i | 66*
O=C1Nc2ccccc2/C1=C/c1ccccc1Cl | -5 | -5 | 2 | 1 | i | 1 | . | .
N/C(=N\OC(=O)C12CC3CC(CC(C3)C1)C2)c1cccnc1 | -2 | 0 | 2 | -1 | i | -1 | i | 0
Cc1ccccc1S(=O)(=O)c1cc2ccccc2nc1N | -1 | 3 | -24 | -3 | i | 2 | i | 0
Cc1ccc2cccc(NC(=S)NC(=O)c3ccccc3)c2n1 | -5 | 1 | -8 | -7 | i | -15 | i | 1
c1ccc(-c2sc3ccccc3c2-c2ccc(OCCN3CCCC3)cc2)cc1 | -6 | 2 | -1 | -6 | i | 0 | i | 4
COc1cccc(-c2c(NC(=O)c3ccco3)n(-c3ccc(C)cc3)nc(C)c2=O)c1 | 0 | -14 | 1 | -1 | + | -6 | i | 0
O=C(CCc1nc2ccccc2c(=O)[nH]1)OCCOc1ccc(Cl)cc1 | -3 | 13 | -2 | 3 | i | -2 | . | .
COc1cc2oc(=O)ccc2cc1[C@H](O)[C@@H](O)C(C)(C)O | 1 | 9 | 2 | 0 | i | 1 | . | .
Cc1cc(C)n2nc(SCc3c(F)cccc3Cl)nc2n1 | 0 | 3 | 1 | 0 | i | -2 | . | .
COc1cc2nc(CN(C)Cc3nc4ccccc4c(=O)[nH]3)[nH]c(=O)c2cc1OC | -3 | -12 | -23 | -3 | i | -2 | i | 0
O=C(O)CC1(CC(=O)Nc2ccc(C(F)(F)F)cc2)CCCC1 | 0 | -2 | 0 | 0 | . | 1 | . | .
COC(=O)c1ccc2c(c1)NC1=C(C(=O)CC(C)(C)C1)C(c1ccncc1)N2 (stereo unspecified) | -2 | -20 | -1 | -4 | + | 1 | i | 0
Cc1ccc(NC2=C(Cl)C(=O)c3ccccc3C2=O)cc1 | . | 12 | 2 | -8 | i | 6 | . | .
CCOC(=O)CCCCCC(=O)Nc1ccc2c(c1)C(=O)N([C@H](C)CO)C[C@H](C)[C@H](CN(C)C(=O)C1CCCCC1)OCCCC[C@@H](C)O2 | . | -1 | -3 | -2 | i | -1 | . | .
O=C(NCC(c1ccco1)N1CCN(c2ccccc2)CC1)C(=O)NC1CCCCC1 (stereo unspecified) | -2 | -2 | 2 | 2 | i | -2 | . | .
CCn1cc([N+](=O)[O-])c(C(=O)N2CCN(C(=O)c3ccco3)CC2)n1 | -3 | -4 | 3 | 2 | i | 1 | . | .
COc1ccc(S(=O)(=O)N2CCOCC2)c(Cl)c1Cl | 0 | -9 | 1 | -4 | i | -2 | . | .
COc1cc(/C=C2\CC/C(=C\c3cc(OC)c(OC)c(OC)c3)C2=O)cc(OC)c1OC | -3 | -51 | -29 | -29 | + | -1 | i | 0
CCOC(=O)c1c(NC(=O)COC(=O)c2ccc(C)s2)sc2c1CC(C)(C)NC2(C)C | -7 | 2 | 0 | -3 | i | -1 | . | .
CCCCn1c(N)c(N(C)C(=O)c2ccc(-n3cccn3)cc2)c(=O)[nH]c1=O | -2 | 6 | -9 | -3 | i | -1 | . | .
CC(C)(C)c1ccccc1NC(=O)c1cc(-c2ccncc2)nc2ccccc12 | -2 | -16 | 1 | -5 | i | 0 | i | 0
